Most compounds without a hit are left out; they make up all but 2.1% or so of the library.
thrombin 1536 = human alpha-thrombin inhibitors, primary screen, counter-screen for coagulation protease inhibitor project, biochemical, 1536-well, fluorogenic AMC substrate; Prothrombin (Homo sapiens), P00734; Boc-VPR-AMC fluorogenic substrate cleavage; inhibition, % at 5 µM; 220,000 tested, 0.26% active; AID 1046, 2008;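 active means inhibition at or above 40%; inactive means inhibition below 40%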
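Material: human alpha-thrombin protein. Incubation: reaction at ambient temperature. Technique: fluorescence of released AMC, ex 355 nm, em 460 nm. Control set: no-compound enzyme wells and no-enzyme blanks. Also added: Boc-VPR-AMC substrate, 15 µM final. Buffer or medium: pH 7.5 Tris (50 mM) with NaCl 150 mM, Tween 20 0.05%.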
FXIa inh = human FXIa protease inhibitors, primary screen, biochemical, 1536-well; Coagulation factor XI (Homo sapiens), P03951; inhibition, % at 5 µM; 220,000 tested, 0.14% active; purified FXIa, Boc-Glu-Ala-Arg-AMC fluorogenic substrate;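 active means inhibition of at least 40%; inactive means inhibition below 40%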;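 further: fluorescence of freed AMC excited at 355 nm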
Target sequence (P03951 19-387 limits assumed): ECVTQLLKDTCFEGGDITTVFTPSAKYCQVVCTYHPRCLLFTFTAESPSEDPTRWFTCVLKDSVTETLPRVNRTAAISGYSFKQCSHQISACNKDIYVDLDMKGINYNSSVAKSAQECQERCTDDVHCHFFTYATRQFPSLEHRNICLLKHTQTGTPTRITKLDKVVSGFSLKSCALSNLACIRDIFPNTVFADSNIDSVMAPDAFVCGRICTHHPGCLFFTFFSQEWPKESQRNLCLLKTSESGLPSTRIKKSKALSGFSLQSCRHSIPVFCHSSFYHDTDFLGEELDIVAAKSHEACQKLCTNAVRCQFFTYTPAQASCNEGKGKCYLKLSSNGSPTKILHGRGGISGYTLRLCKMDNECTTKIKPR
Target sequence (P03951 388-625 limits assumed): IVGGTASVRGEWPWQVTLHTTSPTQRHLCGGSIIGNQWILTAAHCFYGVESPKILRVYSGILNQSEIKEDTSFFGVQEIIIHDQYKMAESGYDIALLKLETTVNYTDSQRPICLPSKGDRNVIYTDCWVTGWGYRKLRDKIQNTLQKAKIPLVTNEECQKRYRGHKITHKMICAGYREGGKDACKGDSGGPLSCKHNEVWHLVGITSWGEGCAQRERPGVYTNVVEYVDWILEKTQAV
hK5 inh = human KLK5 protease inhibitors, primary screen, biochemical, 1536-well | inhibition, % at 5 µM | recombinant hK5, fluorogenic AMC substrate cleavage | Kallikrein-5 (Homo sapiens), Q9Y337 | 210,000 tested, 0.59% active;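 active means inhibition of 40% or more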
FXIIa inh 1536 = human FXIIa protease inhibitors, primary screen, biochemical, 1536-well. Coagulation factor XII (Homo sapiens), P00748. purified FXIIa, Boc-QGR-AMC fluorogenic substrate, 2 h. inhibition, % at 5 µM. 220,000 tested, 0.3% active; in the data active means inhibition above about 40%
EP2 mod = EP2 receptor modulators, cAMP readout, primary screen, cell-based, HTRF cAMP, PGE2 stimulation; Prostaglandin E2 receptor EP2 subtype (Homo sapiens), P43116; EP2-expressing cells, cAMP HTRF FRET, PGE2 co-stimulation; induction, % at 25 µM; 260,000 tested, 0.83% active;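 active means compounds whose cAMP rise, as percent of the full-agonist control response, exceeds 60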;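 further: rat C6 glioma line stably carrying human EP2 under a CMV promoter; the protocol text gives 20 µM as final concentration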
EP2 antag = human EP2 receptor antagonists, primary screen, TR-FRET cAMP, C6 glioma cells | AID 1422, 2008 | inhibition, % at 25 µM | C6 glioma cells expressing human EP2; cells stimulated with saturating PGE2 | 260,000 tested, 0.52% active;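 active means percent inhibition above 40 after rounding to a whole number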;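 further: rat C6 glioma host cells with rolipram phosphodiesterase inhibitor present; the protocol text gives 20 µM as final concentration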
Large screens that a line does not name were inactive; ! = a repeat was not active.

CCCSc1cc(N2CCCC2)nc(-c2ccccc2)n1	none
COC(=O)c1nc(NC(C)=O)n[nH]1	FXIIa inh 1536 48
O=C(c1ccco1)N1CCN(C(=O)N2c3ccccc3Sc3ccccc32)CC1	thrombin 1536 103.8, hK5 inh 42.9
O=C1/C(=C\c2cccnc2)Sc2ccccc21	none
Cc1ccc(S(=O)(=O)N2CCCC2C(=O)Nn2cnnc2)cc1 (stereo not given)	none
COC(=O)c1cc2sccc2n1Cc1ccc(C)cc1	EP2 mod 64
COc1ccc(CCNC(=O)c2cc(-c3ccccc3Cl)on2)cc1OC	none (no result: thrombin 1536, FXIa inh, hK5 inh, FXIIa inh 1536)
O=C(NC1CCN(C(=O)N2c3ccccc3Sc3ccccc32)CC1)c1ccco1	none
COc1ccc(S(=O)(=O)N2CCCC2C(=O)Nn2cnnc2)cc1 (stereo not given)	FXIIa inh 1536 43
C/C=C/Cn1c(SCc2ccc(Cl)cc2)nc2c1c(=O)[nH]c(=O)n2C	EP2 mod 63.4
Cc1ccc(C(=O)N(CCCO)Cc2cc3ccc(C)c(C)c3[nH]c2=O)cc1	none (no result: thrombin 1536, FXIa inh, hK5 inh, FXIIa inh 1536)
CC(C)CC(=O)NC(=S)Nc1ccccc1N1CCCC1	none
CCC(c1nnnn1CCOC)N1CCN(c2ccccc2)CC1 (stereo not given)	none (no result: thrombin 1536, FXIa inh, hK5 inh, FXIIa inh 1536)
CC(=O)SC(C[N+](=O)[O-])c1cn(C(C)=O)c2ccccc12 (stereo not given)	EP2 antag 81
CCOC(=O)c1c(N)nn(C(=O)CC)c1-c1ccccc1	none
Cc1c(/C=C2\SC(=O)NC2=O)c2ccccc2n1C	none (no result: thrombin 1536, FXIa inh, hK5 inh, FXIIa inh 1536)
Cn1c2ccccc2c2cc(C(=O)OCC(=O)N3CC(=O)Nc4ccccc43)sc21	EP2 antag 53
COCCn1c(=O)c2ccccc2c2ccccc2c1=O	none
CN1CCN(CCC(=O)N2c3ccccc3Sc3ccc(Cl)cc32)CC1	none
CC(C)OC(=O)c1ccc(NC(=O)c2cccs2)cc1	none (no result: thrombin 1536, FXIa inh, hK5 inh, FXIIa inh 1536)
S=c1[nH]nc(-c2cc(-c3ccsc3)n[nH]2)n1-c1cccc2ccccc12	none
Cc1nc(Cl)c(C#N)cc1-c1ccccc1	hK5 inh 57
CCN1C(=O)/C(=C2\SC(=S)N(CCCOC)C2=O)c2ccccc21	none
O=C(NC1CCCc2ccccc21)C1CCN(S(=O)(=O)c2ccccc2F)CC1 (stereo not given)	FXIIa inh 1536 88
CN(C)c1ccc(/C=N/NC(=O)CCCCCNC(=O)c2ccccc2)cc1	hK5 inh 79.9
COC(=O)C1C/C(=N\NS(=O)(=O)c2ccc(C)cc2)c2sccc2C1 (stereo not given)	none
COc1ccc(N(C(=O)c2ccco2)S(=O)(=O)c2ccccc2)cc1	thrombin 1536 58
OC(CN1CCC2(CC1)CC(O)c1cc(Cl)ccc1O2)c1ccccc1 (stereo not given)	none (no result: thrombin 1536, FXIa inh, hK5 inh, FXIIa inh 1536)
CC(C)=CCc1c(O)cc(C)oc1=O	none (no result: thrombin 1536, FXIa inh, hK5 inh, FXIIa inh 1536)
O=C1CN(C(=O)COc2ccc(F)cc2Cl)c2ccccc2N1	hK5 inh 54
COc1ccc2c(c1)CCc1c(-c3noc4c3CCc3cc(OC)ccc3-4)noc1-2	EP2 antag 45 (no result: thrombin 1536, FXIa inh, hK5 inh, FXIIa inh 1536)
C=CCSc1nc2c(c(=O)n(C)c(=O)n2C)n1Cc1ccccc1Cl	EP2 mod 93.0 (no result: thrombin 1536, FXIa inh, hK5 inh, FXIIa inh 1536)
CCOC(=O)c1c(-c2ccccc2)oc2ccc(OCC(=O)O)cc12	EP2 mod 68
O=C1CSC2(CCN(CCCN3c4ccccc4Sc4ccc(Cl)cc43)CC2)N1	none (no result: thrombin 1536, FXIa inh, hK5 inh, FXIIa inh 1536)
COc1ccc(-c2ccc(CCC(=O)O)n2-c2ccccc2O)cc1	thrombin 1536 59
CCNc1c2c3c(cccc3n(C)c1=O)C(=O)c1ccccc1-2	none
CCn1c(C)nc2cc(C(=O)N/N=C(\C)c3ccc(OC)cc3O)ccc21	thrombin 1536 58, FXIa inh 43
COc1ccc(NC(=O)CSc2nc(N)c3cc4c(nc3n2)CC(C)(C)OC4)cc1	none
Cc1cc(C)c2cc(CN(C3CCCC3)C(c3nnnn3C3CCCC3)C(C)C)c(=O)[nH]c2c1 (stereo not given)	none (no result: thrombin 1536, FXIa inh, hK5 inh, FXIIa inh 1536)
O=C(COC(=O)CCC(=O)c1cccs1)Nc1ccccc1[N+](=O)[O-]	thrombin 1536 42
O=C(Nc1ccccc1Cl)C1(c2ccccc2)CC1(Cl)Cl (stereo not given)	EP2 mod 62
CN(C)c1nc(NC(C)(C)C)nc(SCC(=O)Nc2ccc(Cl)cc2)n1	none (no result: thrombin 1536, FXIa inh, hK5 inh, FXIIa inh 1536)
O=c1c2ccccc2sc2c(CO)ccc(NCCN3CCCCC3)c12	EP2 antag 58.3 (no result: thrombin 1536, FXIa inh, hK5 inh, FXIIa inh 1536)
O=C(NCc1ccco1)C1CC(c2ccccc2C(F)(F)F)=NO1 (stereo not given)	FXIa inh 72
c1ccc(Nc2nc(-c3ccncc3)nc3ccccc23)cc1	none
O=C(Cc1ccccc1)Nc1cc(Cl)ccc1Sc1ccccc1	none
CC1CCN(c2nc(-c3ccccc3O)nc3ccccc23)CC1	none
O=C(CN1CCCC1)Nc1ccccc1F	none (no result: thrombin 1536, FXIa inh, hK5 inh, FXIIa inh 1536)
COC(=O)CSc1cc(SCC(=O)OC)c(C#N)c(SCC(=O)OC)c1	EP2 antag 54.9
O=C1CN(C(=O)COc2cccc(F)c2)c2ccccc2N1	none
COC(=O)c1nc(NC(=O)C(C)C)n[nH]1	none
COC(=O)C1CC(=O)c2ccsc2C1 (stereo not given)	thrombin 1536 49
COC(=O)c1ccc(COC(=O)CNS(=O)(=O)c2ccccc2)cc1	thrombin 1536 54.7
Cc1cc(C(=O)CSc2nnnn2C)c(C)n1-c1cccc(F)c1	thrombin 1536 49.2
COC(=O)c1ccc(C2C(C(=O)OC(C)C)=C(N)OC3=C2C(=O)CC(C)(C)C3)cc1 (stereo not given)	EP2 mod 65 (no result: thrombin 1536, FXIa inh, hK5 inh, FXIIa inh 1536)
O=C1c2ccccc2-c2ccc(N(Cc3ccc(Br)cc3)Cc3ccc(Br)cc3)cc21	EP2 antag 47 (no result: thrombin 1536, FXIa inh, hK5 inh, FXIIa inh 1536)
CC(C)c1nc2ccc(Br)cn2c1NC1CCCC1	EP2 mod 64.9
